According to ChEMBL document CHEMBL1765023, “Acetyl analogs of combretastatin A-4: synthesis and biological studies” (Bioorg Med Chem, 2011):

Tests used:
Mus musculus [1] = assay: Toxicity in DBA2 mouse assessed as change in hematocrit at 75 mg/kg, ip QD administered on alternate days for 17 days measured on day 23 relative to control; format: organism-based; design: dose 75 mg/kg, route intraperitoneal; conditions: in vivo, 408 h
Procedure, shortened: (§1)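 Healthy female DBA2 mice, 5–7 weeks old, five per group, received 75 mg/kg ip on days 1, 5, 9, 13 and 17. Vehicle was PET (PEG400/ethanol/Tween 80, 6:3:1), 5% glucose and DMSO, with final ethanol 15% and DMSO 10%. Controls received 100 µL vehicle. Body weight was measured every other day. At sacrifice on day 23, blood counts (hematocrit, WBC, granulocytes, platelets) and liver, kidney and spleen appearance and weight were assessed.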

Mus musculus [2] = assay: Toxicity in DBA2 mouse assessed as change in color, weight and size in spleen at 75 mg/kg, ip QD administered on alternate days for 17 days measured on day 23 relative to control; format: organism-based; design: dose 75 mg/kg, route intraperitoneal; conditions: in vivo, 408 h; procedure, shortened: as §1
MDA-MB-231 = assay: Growth inhibition of human MDA-MB-231 cells after 48 hrs by sulforhodamine B assay; format: functional; conditions: MDA-MB-231, 48 h
Procedure, shortened: (§2)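 NCI 60 human cancer cell line screen run at the National Cancer Institute. Cells had 48 h continuous exposure, and proliferation was read by sulforhodamine B staining. GI50 (50% growth inhibition) was taken from dose–response curves.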

HOP-62 = assay: Growth inhibition of human HOP62 cells after 48 hrs by sulforhodamine B assay; format: functional; conditions: HOP-62, 48 h; procedure, shortened: as §2
786-0 = assay: Growth inhibition of human 786-0 cells after 48 hrs by sulforhodamine B assay; format: functional; conditions: 786-0, 48 h; procedure, shortened: as §2
UACC-257 = assay: Growth inhibition of human UACC257 cells after 48 hrs by sulforhodamine B assay; format: functional; conditions: UACC-257, 48 h
Procedure, shortened: (§3)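 Tested in the NCI 60 human cancer cell line panel. Cells were exposed continuously for 48 h and proliferation was read by sulforhodamine B staining. GI50 (concentration for 50% growth inhibition), TGI (total growth inhibition) and LC50 were taken from dose–response curves.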

OVCAR-8 = assay: Growth inhibition of human OVCAR8 cells after 48 hrs by sulforhodamine B assay; format: functional; conditions: OVCAR-8, 48 h; procedure, shortened: as §2
MDA-MB-435 = assay: Growth inhibition of human MDA-MB-435 cells after 48 hrs by sulforhodamine B assay; format: functional; conditions: MDA-MB-435, 48 h; procedure, shortened: as §2
Mus musculus [3] = assay: Toxicity in DBA2 mouse assessed as change in granulocyte count at 75 mg/kg, ip QD administered on alternate days for 17 days measured on day 23 relative to control; format: organism-based; design: dose 75 mg/kg, route intraperitoneal; conditions: in vivo, 408 h; procedure, shortened: as §1
Mus musculus [4] = assay: Toxicity in DBA2 mouse assessed as change in platelet count at 75 mg/kg, ip QD administered on alternate days for 17 days measured on day 23 relative to control; format: organism-based; design: dose 75 mg/kg, route intraperitoneal; conditions: in vivo, 408 h; procedure, shortened: as §1
CAKI-1 = assay: Growth inhibition of human Caki1 cells after 48 hrs by sulforhodamine B assay; format: functional; conditions: CAKI-1, 48 h; procedure, shortened: as §2
OVCAR-3 = assay: Growth inhibition of human OVCAR3 cells after 48 hrs by sulforhodamine B assay; format: functional; conditions: OVCAR-3, 48 h; procedure, shortened: as §2
HL-60(TB) = assay: Growth inhibition of human HL-60(TB) cells after 48 hrs by sulforhodamine B assay; format: functional; conditions: HL-60, 48 h
Procedure, shortened: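 NCI 60 human cancer cell line panel, tested at the National Cancer Institute. Continuous 48 h drug exposure, with proliferation read by sulforhodamine B staining. Dose–response curves gave GI50 (concentration inhibiting growth by 50%), TGI (total growth inhibition) and LC50.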

OVCAR-5 = assay: Growth inhibition of human OVCAR5 cells after 48 hrs by sulforhodamine B assay; format: functional; conditions: OVCAR-5, 48 h; procedure, shortened: as §2
Malme-3M = assay: Growth inhibition of human MALME-3M cells after 48 hrs by sulforhodamine B assay; format: functional; conditions: read-out: pTGI; procedure, shortened: as §2
NCI-H23 = assay: Growth inhibition of human NCI-H23 cells after 48 hrs by sulforhodamine B assay; format: functional; conditions: NCI-H23, 48 h; procedure, shortened: as §2
SF-295 = assay: Growth inhibition of human SF295 cells after 48 hrs by sulforhodamine B assay; format: functional; conditions: SF-295, 48 h; procedure, shortened: as §2
NCI-H322M = assay: Growth inhibition of human NCI-H322M cells after 48 hrs by sulforhodamine B assay; format: functional; procedure, shortened: as §2
A549 = assay: Growth inhibition of human A549 cells after 48 hrs by sulforhodamine B assay; format: functional; conditions: A549, 48 h; procedure, shortened: as §2
SN12C = assay: Growth inhibition of human SN12C cells after 48 hrs by sulforhodamine B assay; format: functional; procedure, shortened: as §3
MCF7 = assay: Growth inhibition of human MCF7 cells after 48 hrs by sulforhodamine B assay; format: functional; conditions: MCF7, 48 h; procedure, shortened: as §2
NCI-H226 = assay: Growth inhibition of human NCI-H226 cells after 48 hrs by sulforhodamine B assay; format: functional; conditions: NCI-H226, 48 h; procedure, shortened: as §2
RXF 393 = assay: Growth inhibition of human RXF393 cells after 48 hrs by sulforhodamine B assay; format: functional; conditions: RXF 393, 48 h; procedure, shortened: as §2
[5] = Ratio of EC50 for microtubule depolymerization in […] cells to IC50 for human MDA-MB-435 cells
SF-539 = assay: Growth inhibition of human SF539 cells after 48 hrs by sulforhodamine B assay; format: functional; conditions: SF-539, 48 h; procedure, shortened: as §2
M14 = assay: Growth inhibition of human M14 cells after 48 hrs by sulforhodamine B assay; format: functional; conditions: M14, 48 h; procedure, shortened: as §2
U-251 = assay: Growth inhibition of human U251 cells after 48 hrs by sulforhodamine B assay; format: functional; conditions: U-251, 48 h; procedure, shortened: as §3
SNB-19 = assay: Growth inhibition of human SNB19 cells after 48 hrs by sulforhodamine B assay; format: functional; conditions: SNB-19, 48 h; procedure, shortened: as §3
UO-31 = assay: Growth inhibition of human UO31 cells after 48 hrs by sulforhodamine B assay; format: functional; conditions: UO-31, 48 h; procedure, shortened: as §3
Mus musculus [6] = assay: Toxicity in DBA2 mouse assessed as change in color, weight and size in kidney at 75 mg/kg, ip QD administered on alternate days for 17 days measured on day 23 relative to control; format: organism-based; design: dose 75 mg/kg, route intraperitoneal; conditions: in vivo, 408 h; procedure, shortened: as §1
L1210 = assay: Cytotoxicity against mouse L1210 cells by MTT assay; format: functional, cell-based
[7] = Growth inhibition of human Hs 578T cells after 48 hrs by sulforhodamine B assay; format: functional; procedure, shortened: as §2
OVCAR-4 = assay: Growth inhibition of human OVCAR4 cells after 48 hrs by sulforhodamine B assay; format: functional; conditions: OVCAR-4, 48 h; procedure, shortened: as §2
NCI-H460 = assay: Growth inhibition of human NCI-H460 cells after 48 hrs by sulforhodamine B assay; format: functional; conditions: NCI-H460, 48 h; procedure, shortened: as §2

SMILES: COc1ccc(/C=C(/C(C)=O)c2cc(OC)c(OC)c(OC)c2)cc1O
- Activity (Mus musculus [1]): Non-toxic
- Activity (Mus musculus [2]): Non-toxic
- GI50 (MDA-MB-231): 575 nM
- TGI (MDA-MB-231; read-out: pTGI): > 100000 nM
- GI50 (HOP-62): 589 nM
- TGI (HOP-62; read-out: pTGI): > 100000 nM
- GI50 (786-0): 562 nM
- TGI (786-0; read-out: pTGI (converted)): 44700 nM
- GI50 (UACC-257): 186 nM
- TGI (UACC-257; read-out: pTGI): > 100000 nM
- GI50 (OVCAR-8): 372 nM
- TGI (OVCAR-8; read-out: pTGI): > 100000 nM
- GI50 (MDA-MB-435): 25.7 nM
- TGI (MDA-MB-435; read-out: pTGI (converted)): 75.9 nM
- Activity (Mus musculus [3]): Non-toxic
- Activity (Mus musculus [4]): Non-toxic
- GI50 (CAKI-1): 186 nM
- TGI (CAKI-1; read-out: pTGI (converted)): 19500 nM
- GI50 (OVCAR-3): 95.5 nM
- TGI (OVCAR-3; read-out: pTGI (converted)): 355 nM
- GI50 (HL-60(TB)): 37.1 nM
- GI50 (OVCAR-5): 4270 nM
- TGI (OVCAR-5; read-out: pTGI): > 100000 nM
- TGI (Malme-3M): > 100000 nM
- GI50 (NCI-H23): 355 nM
- TGI (NCI-H23; read-out: pTGI): > 100000 nM
- GI50 (SF-295): 263 nM
- TGI (SF-295; read-out: pTGI (converted)): 1050 nM
- GI50 (NCI-H322M): 513 nM
- TGI (NCI-H322M; read-out: pTGI): > 100000 nM
- GI50 (A549): 468 nM
- TGI (A549; read-out: pTGI): > 100000 nM
- GI50 (SN12C): 776 nM
- TGI (SN12C; read-out: pTGI): > 100000 nM
- GI50 (MCF7): 195 nM
- TGI (MCF7; read-out: pTGI): > 100000 nM
- GI50 (NCI-H226): 1000 nM
- TGI (NCI-H226; read-out: pTGI): > 100000 nM
- GI50 (RXF 393): 219 nM
- Ratio [5]: 10
- GI50 (SF-539): 302 nM
- TGI (SF-539; read-out: pTGI): > 100000 nM
- GI50 (M14): 209 nM
- TGI (M14; read-out: pTGI): > 100000 nM
- GI50 (U-251): 324 nM
- TGI (U-251; read-out: pTGI): > 100000 nM
- GI50 (SNB-19): 676 nM
- TGI (SNB-19; read-out: pTGI): > 100000 nM
- GI50 (UO-31): 575 nM
- TGI (UO-31; read-out: pTGI): > 100000 nM
- Activity (Mus musculus [6]): Non-toxic
- IC50 (L1210): 450 nM
- GI50 [7]: 89.1 nM
- TGI ([7]; read-out: pTGI (converted)): 74100 nM
- GI50 (OVCAR-4): 933 nM
- TGI (OVCAR-4; read-out: pTGI): > 100000 nM
- GI50 (NCI-H460): 263 nM
- TGI (NCI-H460; read-out: pTGI (converted)): 1320 nM
